Converted amounts (≈) assume the structure as drawn.
Assays:
[1] = target: T1, Lanosterol 14-alpha demethylase (Candida albicans (strain SC5314 / ATCC MYA-2876) (Yeast), UniProt P10613); assay: Inhibition of CYP51 in Candida albicans ATCC SC5314 assessed as ergosterol content at 8 ug/ml by GS-MS analysis relative to total sterols (reference value: 98.7%); parameters: scale not given: the % may be the effect or the level left; details: at 8 µg/mL
Candida tropicalis = assay: Antifungal activity against Candida tropicalis cgmcc 2.3739 by broth microdilution method; type: functional
Summary of the method: (§1)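 Serial twofold-style dilution in growth medium per NCCLS broth microdilution guidelines. Compounds dissolved in DMSO before dilution. Fluconazole and itraconazole served as positive controls. MIC was read as the lowest concentration that prevents visible fungal growth.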

[2] = target: T1, Lanosterol 14-alpha demethylase; assay: Inhibition of CYP51 in Candida albicans ATCC SC5314 assessed as eburicol content at 0.03125 ug/ml by GS-MS analysis relative to total sterols (reference value: 0.4%); parameters: scale not given: the % may be the effect or the level left
[3] = target: T1, Lanosterol 14-alpha demethylase; assay: Inhibition of CYP51 in Candida albicans ATCC SC5314 assessed as ergosterol content at 2 ug/ml by GS-MS analysis relative to total sterols (reference value: 98.7%); parameters: scale not given: the % may be the effect or the level left; details: at 2 µg/mL
[4] = target: T1, Lanosterol 14-alpha demethylase; assay: Inhibition of CYP51 in Candida albicans ATCC SC5314 assessed as eburicol content at 0.125 ug/ml by GS-MS analysis relative to total sterols (reference value: 0.4%); parameters: scale not given: the % may be the effect or the level left
[5] = target: T1, Lanosterol 14-alpha demethylase; assay: Inhibition of CYP51 in Candida albicans ATCC SC5314 assessed as lanosterol content at 0.125 ug/ml by GS-MS analysis relative to total sterols; parameters: scale not given: the % may be the effect or the level left
[6] = target: T1, Lanosterol 14-alpha demethylase; assay: Inhibition of CYP51 in Candida albicans ATCC SC5314 assessed as increase in lanosterol content by GS-MS analysis
Candida albicans [7] = assay: Antifungal activity against fluconazole-resistant Candida albicans strain 100 by broth microdilution method; type: functional
Summary of the method: (§2)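 Broth serial dilution in 96-well plates per NCCLS guidelines; compounds dissolved in DMSO and serially diluted into growth medium; MIC taken as lowest concentration inhibiting visible fungal growth. Fluconazole-resistant clinical C. albicans isolates 100 and 103; fluconazole and itraconazole as positive controls.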

[8] = target: T1, Lanosterol 14-alpha demethylase; assay: Inhibition of CYP51 in Candida albicans ATCC SC5314 assessed as obtusifoliol content at 0.03125 ug/ml by GS-MS analysis relative to total sterols (reference value: 0.6%); parameters: scale not given: the % may be the effect or the level left
[9] = target: T1, Lanosterol 14-alpha demethylase; assay: Inhibition of CYP51 in Candida albicans ATCC SC5314 assessed as decrease in ergosterol content by GS-MS analysis
[10] = target: T1, Lanosterol 14-alpha demethylase; assay: Inhibition of CYP51 in Candida albicans ATCC SC5314 assessed as lanosterol content at 8 ug/ml by GS-MS analysis relative to total sterols; parameters: scale not given: the % may be the effect or the level left; details: at 8 µg/mL
Aspergillus fumigatus = assay: Antifungal activity against Aspergillus fumigatus GIM 3.524 by broth microdilution method; type: functional; summary of the method: as §1
Candida albicans [11] = assay: Antifungal activity against Candida albicans CPCC 400523 by broth microdilution method; type: functional; summary of the method: as §1
[12] = target: T1, Lanosterol 14-alpha demethylase; assay: Inhibition of CYP51 in Candida albicans ATCC SC5314 assessed as eburicol content at 2 ug/ml by GS-MS analysis relative to total sterols (reference value: 0.4%); parameters: scale not given: the % may be the effect or the level left; details: at 2 µg/mL
[13] = target: T1, Lanosterol 14-alpha demethylase; assay: Inhibition of CYP51 in Candida albicans ATCC SC5314 assessed as ergosterol content at 0.03125 ug/ml by GS-MS analysis relative to total sterols (reference value: 98.7%); parameters: scale not given: the % may be the effect or the level left
[14] = target: T1, Lanosterol 14-alpha demethylase; assay: Inhibition of CYP51 in Candida albicans ATCC SC5314 assessed as obtusifoliol content at 8 ug/ml by GS-MS analysis relative to total sterols (reference value: 0.6%); parameters: scale not given: the % may be the effect or the level left; details: at 8 µg/mL
[15] = target: T1, Lanosterol 14-alpha demethylase; assay: Inhibition of CYP51 in Candida albicans ATCC SC5314 assessed as eburicol content at 8 ug/ml by GS-MS analysis relative to total sterols (reference value: 0.4%); parameters: scale not given: the % may be the effect or the level left; details: at 8 µg/mL
Candida albicans [16] = assay: Antifungal activity against Candida albicans ATCC SC5314 by broth microdilution method; type: functional; summary of the method: as §1
[17] = target: T1, Lanosterol 14-alpha demethylase; assay: Inhibition of CYP51 in Candida albicans ATCC SC5314 assessed as 4,4-dimethyl zymosterol content at 2 ug/ml by GS-MS analysis relative to total sterols; parameters: scale not given: the % may be the effect or the level left
Summary of the method: (§3)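 C. albicans SC5314 cells exposed to drug at 0.03125–8 µg/mL alongside untreated and fluconazole-treated cells; sterols extracted and analysed by GC-MS with cholesterol as internal standard; each sterol expressed as percent of total sterols.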

[18] = target: T1, Lanosterol 14-alpha demethylase; assay: Inhibition of CYP51 in Candida albicans ATCC SC5314 assessed as 4,4-dimethyl zymosterol content at 8 ug/ml by GS-MS analysis relative to total sterols; parameters: scale not given: the % may be the effect or the level left; summary of the method: as §3
[19] = target: T1, Lanosterol 14-alpha demethylase; assay: Inhibition of CYP51 in Candida albicans ATCC SC5314 assessed as lanosterol content at 2 ug/ml by GS-MS analysis relative to total sterols; parameters: scale not given: the % may be the effect or the level left; details: at 2 µg/mL
Candida albicans [20] = assay: Antifungal activity against fluconazole-resistant Candida albicans strain 103 by broth microdilution method; type: functional; summary of the method: as §2
[21] = target: T1, Lanosterol 14-alpha demethylase; assay: Inhibition of CYP51 in Candida albicans ATCC SC5314 assessed as obtusifoliol content at 2 ug/ml by GS-MS analysis relative to total sterols (reference value: 0.6%); parameters: scale not given: the % may be the effect or the level left; details: at 2 µg/mL
Cryptococcus neoformans = assay: Antifungal activity against Cryptococcus neoformans cgmcc 2.3161 by broth microdilution method; type: functional; summary of the method: as §1
[22] = target: T1, Lanosterol 14-alpha demethylase; assay: Inhibition of CYP51 in Candida albicans ATCC SC5314 assessed as lanosterol content at 0.5 ug/ml by GS-MS analysis relative to total sterols; parameters: scale not given: the % may be the effect or the level left; details: at 0.5 µg/mL
[23] = target: T1, Lanosterol 14-alpha demethylase; assay: Inhibition of CYP51 in Candida albicans ATCC SC5314 assessed as increase in eburicol content by GS-MS analysis
[24] = target: T1, Lanosterol 14-alpha demethylase; assay: Inhibition of CYP51 in Candida albicans ATCC SC5314 assessed as obtusifoliol content at 0.5 ug/ml by GS-MS analysis relative to total sterols (reference value: 0.6%); parameters: scale not given: the % may be the effect or the level left; details: at 0.5 µg/mL
[25] = target: T1, Lanosterol 14-alpha demethylase; assay: Inhibition of CYP51 in Candida albicans ATCC SC5314 assessed as eburicol content at 0.5 ug/ml by GS-MS analysis relative to total sterols (reference value: 0.4%); parameters: scale not given: the % may be the effect or the level left; details: at 0.5 µg/mL
[26] = target: T1, Lanosterol 14-alpha demethylase; assay: Inhibition of CYP51 in Candida albicans ATCC SC5314 assessed as obtusifoliol content at 0.125 ug/ml by GS-MS analysis relative to total sterols (reference value: 0.6%); parameters: scale not given: the % may be the effect or the level left
[27] = target: T1, Lanosterol 14-alpha demethylase; assay: Inhibition of CYP51 in Candida albicans ATCC SC5314 assessed as ergosterol content at 0.5 ug/ml by GS-MS analysis relative to total sterols (reference value: 98.7%); parameters: scale not given: the % may be the effect or the level left; details: at 0.5 µg/mL
[28] = target: T1, Lanosterol 14-alpha demethylase; assay: Inhibition of CYP51 in Candida albicans ATCC SC5314 assessed as ergosterol content at 0.125 ug/ml by GS-MS analysis relative to total sterols (reference value: 98.7%); parameters: scale not given: the % may be the effect or the level left

T1 sequence (P10613 whole entry): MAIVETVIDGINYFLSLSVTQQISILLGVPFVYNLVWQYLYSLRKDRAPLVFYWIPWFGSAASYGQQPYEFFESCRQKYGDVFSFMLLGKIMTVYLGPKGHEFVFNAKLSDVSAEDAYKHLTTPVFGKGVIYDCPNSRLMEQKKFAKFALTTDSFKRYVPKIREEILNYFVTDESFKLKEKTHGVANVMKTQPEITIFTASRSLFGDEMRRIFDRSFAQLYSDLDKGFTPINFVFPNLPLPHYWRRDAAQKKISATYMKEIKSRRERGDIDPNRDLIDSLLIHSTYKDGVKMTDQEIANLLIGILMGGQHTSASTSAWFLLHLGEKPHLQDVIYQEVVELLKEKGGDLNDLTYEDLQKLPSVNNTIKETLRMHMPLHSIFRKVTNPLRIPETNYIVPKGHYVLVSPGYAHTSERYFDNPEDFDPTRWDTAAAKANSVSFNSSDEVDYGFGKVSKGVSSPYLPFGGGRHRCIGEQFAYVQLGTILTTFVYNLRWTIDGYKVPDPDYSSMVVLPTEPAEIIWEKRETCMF

SMILES: OC(Cn1cncn1)(Cn1cncn1)c1ccc(F)cc1F [FLUCONAZOLE]
- Activity [1]: 1.7%
- MIC (Candida tropicalis): 0.25 µg/mL (≈ 0.816 µM)
- Activity [2]: 0.8%
- Activity [3]: 18.2%
- Activity [4]: 2%
- Activity [5]: 0.4%
- inhibition (INH) [6]: Dose-dependent effect
- MIC (Candida albicans [7]): > 64 µg/mL
- Activity [8]: 3.6%
- inhibition (INH) [9]: Dose-dependent effect
- Activity [10]: 34.8%
- MIC (Aspergillus fumigatus): 16 µg/mL (≈ 52.2 µM)
- MIC (Candida albicans [11]): 2 µg/mL (≈ 6.53 µM)
- Activity [12]: 27%
- Activity [13]: 95.6%
- Activity [14]: 13.3%
- Activity [15]: 37.2%
- MIC (Candida albicans [16]): 1 µg/mL (≈ 3.27 µM)
- Activity [17]: 15.7%
- Activity [18]: 13%
- Activity [19]: 23%
- MIC (Candida albicans [20]): > 64 µg/mL
- Activity [21]: 16.1%
- MIC (Cryptococcus neoformans): 4 µg/mL (≈ 13.1 µM)
- Activity [22]: 4.5%
- inhibition (INH) [23]: Dose-dependent effect
- Activity [24]: 6.9%
- Activity [25]: 7.2%
- Activity [26]: 8.9%
- Activity [27]: 81.4%
- Activity [28]: 88.7%
